Reference: ChEMBL document CHEMBL3046803, “Synthesis and insecticidal activities of novel anthranilic diamides containing acylthiourea and acylurea” (2012)
Active and inactive are the calls of the source. The rule behind the calls is not given here.

Tests used:
[1] = biological target: Voltage-dependent L-type calcium channel, putative (Pediculus humanus subsp. corporis) (UniProt E0VY79); experiment: Inhibition of voltage-dependent L-type calcium channel in Spodoptera exigua neurons assessed as peak calcium current at 0.001 mM measured 4 min post dose by electrophysiology method (reference value: 99.66 +/- 1.64%); set-up: scale not given: the % may be the effect or the level left
Voltage-dependent L-type calcium channel, putative (Pediculus humanus subsp. corporis), sequence (E0VY79 as listed by the source): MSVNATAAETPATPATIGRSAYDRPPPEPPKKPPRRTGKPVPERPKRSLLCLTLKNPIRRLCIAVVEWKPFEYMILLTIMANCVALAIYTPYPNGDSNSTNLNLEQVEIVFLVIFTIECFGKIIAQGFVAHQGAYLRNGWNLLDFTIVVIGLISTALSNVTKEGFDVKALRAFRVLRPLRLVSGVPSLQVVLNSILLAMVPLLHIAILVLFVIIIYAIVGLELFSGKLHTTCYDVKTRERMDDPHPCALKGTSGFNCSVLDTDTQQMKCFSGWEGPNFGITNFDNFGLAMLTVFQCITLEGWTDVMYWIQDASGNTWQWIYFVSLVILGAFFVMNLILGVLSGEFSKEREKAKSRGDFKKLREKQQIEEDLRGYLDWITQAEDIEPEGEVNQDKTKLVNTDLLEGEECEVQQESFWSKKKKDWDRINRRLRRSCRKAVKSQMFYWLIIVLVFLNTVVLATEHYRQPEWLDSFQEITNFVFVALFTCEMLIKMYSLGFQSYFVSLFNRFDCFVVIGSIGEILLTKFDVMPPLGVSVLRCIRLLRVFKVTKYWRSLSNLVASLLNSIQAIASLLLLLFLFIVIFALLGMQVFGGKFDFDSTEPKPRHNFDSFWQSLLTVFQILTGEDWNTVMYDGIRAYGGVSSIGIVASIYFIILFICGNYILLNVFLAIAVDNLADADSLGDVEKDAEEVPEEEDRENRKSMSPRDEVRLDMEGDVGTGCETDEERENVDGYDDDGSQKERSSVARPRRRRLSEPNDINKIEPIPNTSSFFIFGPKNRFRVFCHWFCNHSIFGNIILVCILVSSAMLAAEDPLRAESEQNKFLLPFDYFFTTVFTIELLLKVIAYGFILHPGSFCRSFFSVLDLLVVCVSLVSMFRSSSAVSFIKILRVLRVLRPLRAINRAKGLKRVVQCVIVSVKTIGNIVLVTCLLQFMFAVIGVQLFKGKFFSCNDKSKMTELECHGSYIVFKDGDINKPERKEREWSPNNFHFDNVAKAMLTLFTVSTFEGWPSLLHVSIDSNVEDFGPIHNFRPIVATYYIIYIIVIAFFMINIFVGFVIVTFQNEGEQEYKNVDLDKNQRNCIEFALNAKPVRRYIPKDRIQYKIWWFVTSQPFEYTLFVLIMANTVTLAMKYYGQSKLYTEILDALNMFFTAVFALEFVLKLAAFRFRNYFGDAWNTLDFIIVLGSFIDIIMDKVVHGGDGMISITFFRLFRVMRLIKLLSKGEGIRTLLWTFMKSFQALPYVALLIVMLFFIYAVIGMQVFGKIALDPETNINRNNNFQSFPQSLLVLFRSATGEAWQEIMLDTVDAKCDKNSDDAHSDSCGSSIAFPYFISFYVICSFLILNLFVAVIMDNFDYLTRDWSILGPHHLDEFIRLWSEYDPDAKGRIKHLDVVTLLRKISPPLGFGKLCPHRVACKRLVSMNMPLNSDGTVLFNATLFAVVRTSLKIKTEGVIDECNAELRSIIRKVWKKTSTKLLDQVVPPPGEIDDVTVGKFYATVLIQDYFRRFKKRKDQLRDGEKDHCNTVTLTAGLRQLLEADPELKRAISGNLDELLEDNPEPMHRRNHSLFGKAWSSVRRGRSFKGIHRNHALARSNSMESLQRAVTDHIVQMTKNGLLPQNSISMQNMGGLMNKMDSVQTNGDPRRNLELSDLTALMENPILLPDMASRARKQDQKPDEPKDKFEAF

[2] = biological target: Voltage-dependent L-type calcium channel, putative (Pediculus humanus subsp. corporis) (UniProt E0VY79); experiment: Inhibition of voltage-dependent L-type calcium channel in Spodoptera exigua neurons assessed as peak calcium current at 0.001 mM measured 8 min post dose by electrophysiology method (reference value: 90.85 +/- 0.65%); set-up: scale not given: the % may be the effect or the level left
Mythimna separata [3] = experiment: Insecticidal activity against Mythimna separata (Oriental armyworm) fourth-instar larvae infected Zea mays leaves assessed as larvicidal activity at 20 mg/L measured 2 days post dose; assay type: functional
Outline: (§1)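 Foliar application test: individual corn (Tangyu 10) leaves were placed on moistened filter paper in Petri dishes.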

Mythimna separata [4] = experiment: Insecticidal activity against Mythimna separata (Oriental armyworm) fourth-instar larvae infected Zea mays leaves assessed as larvicidal activity at 5 mg/L measured 2 days post dose; assay type: functional; outline: as §1
[5] = biological target: Voltage-dependent L-type calcium channel, putative (Pediculus humanus subsp. corporis) (UniProt E0VY79); experiment: Inhibition of voltage-dependent L-type calcium channel in Spodoptera exigua neurons assessed as change in peak calcium current at 0.001 mM at -70 mV holding potential measured 1 to 10 min post dose by electrophysiology method
[6] = biological target: Voltage-dependent L-type calcium channel, putative (Pediculus humanus subsp. corporis) (UniProt E0VY79); experiment: Inhibition of voltage-dependent L-type calcium channel in Spodoptera exigua neurons assessed as peak calcium current at 0.1 mM at -70 mV holding potential measured 10 min post dose by electrophysiology method
[7] = biological target: Voltage-dependent L-type calcium channel, putative (Pediculus humanus subsp. corporis) (UniProt E0VY79); experiment: Inhibition of voltage-dependent L-type calcium channel in Spodoptera exigua neurons assessed as peak calcium current at 0.1 mM measured 2 min post dose by electrophysiology method (reference value: 102.75 +/- 2.45%); set-up: scale not given: the % may be the effect or the level left
[8] = biological target: Voltage-dependent L-type calcium channel, putative (Pediculus humanus subsp. corporis) (UniProt E0VY79); experiment: Inhibition of voltage-dependent L-type calcium channel in Spodoptera exigua neurons assessed as peak calcium current at 0.1 mM measured 3 min post dose by electrophysiology method (reference value: 101.76 +/- 2.7%); set-up: scale not given: the % may be the effect or the level left
[9] = biological target: Voltage-dependent L-type calcium channel, putative (Pediculus humanus subsp. corporis) (UniProt E0VY79); experiment: Inhibition of voltage-dependent L-type calcium channel in Spodoptera exigua neurons assessed as peak calcium current at 0.001 mM measured 5 min post dose by electrophysiology method (reference value: 98.06 +/- 1.01%); set-up: scale not given: the % may be the effect or the level left
Mythimna separata [10] = experiment: Insecticidal activity against Mythimna separata (Oriental armyworm) fourth-instar larvae infected Zea mays leaves assessed as larvicidal activity at 100 mg/L measured 2 days post dose; assay type: functional; outline: as §1
[11] = biological target: Voltage-dependent L-type calcium channel, putative (Pediculus humanus subsp. corporis) (UniProt E0VY79); experiment: Inhibition of voltage-dependent L-type calcium channel in Spodoptera exigua neurons assessed as peak calcium current at 0.1 mM at -70 mV holding potential measured 5 min post dose by electrophysiology method
Mythimna separata [12] = experiment: Insecticidal activity against Mythimna separata (Oriental armyworm) fourth-instar larvae infected Zea mays leaves assessed as larvicidal activity at 200 mg/L measured 2 days post dose; assay type: functional; outline: as §1
[13] = biological target: Voltage-dependent L-type calcium channel, putative (Pediculus humanus subsp. corporis) (UniProt E0VY79); experiment: Inhibition of voltage-dependent L-type calcium channel in Spodoptera exigua neurons assessed as peak intracellular calcium level at 1000 mg/L measured 10 min post dose by calcium-imaging technique relative to initial untreated control; assay type: cell-based; set-up: scale not given: the % may be the effect or the level left
Outline: (§2)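 S. exigua neurons were rinsed in physiological saline (pH 6.9). They were dye-loaded in the dark at 28 °C, either with 10 μM fluo-3-AM for 45 min in standard saline or with 5 μM fluo-5N for 5 h in EGTA Ca-free saline, then rinsed twice. [Ca²⁺]i was imaged on an inverted fluorescence microscope (40× oil, 488/530 nm) over 10 min. F/F₀ is relative to resting baseline; ≥6 repeats; mean ± SD.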

Mythimna separata [14] = experiment: Insecticidal activity against Mythimna separata (Oriental armyworm) fourth-instar larvae infected Zea mays leaves assessed as larvicidal activity at 10 mg/L measured 2 days post dose; assay type: functional; outline: as §1
[15] = biological target: Voltage-dependent L-type calcium channel, putative (Pediculus humanus subsp. corporis) (UniProt E0VY79); experiment: Inhibition of voltage-dependent L-type calcium channel in Spodoptera exigua neurons assessed as change in peak calcium current at 0.1 mM at -70 mV holding potential measured 1 min post dose by electrophysiology method
[16] = biological target: Voltage-dependent L-type calcium channel, putative (Pediculus humanus subsp. corporis) (UniProt E0VY79); experiment: Inhibition of voltage-dependent L-type calcium channel in Spodoptera exigua neurons assessed as change in […] calcium level at 1000 mg/L measured 10 min post dose by calcium-imaging technique; outline: as §2
[17] = biological target: Voltage-dependent L-type calcium channel, putative (Pediculus humanus subsp. corporis) (UniProt E0VY79); experiment: Inhibition of voltage-dependent L-type calcium channel in Spodoptera exigua neurons assessed as peak calcium current at 0.1 mM measured 4 min post dose by electrophysiology method (reference value: 99.66 +/- 1.64%); set-up: scale not given: the % may be the effect or the level left
[18] = biological target: Voltage-dependent L-type calcium channel, putative (Pediculus humanus subsp. corporis) (UniProt E0VY79); experiment: Inhibition of voltage-dependent L-type calcium channel in Spodoptera exigua neurons assessed as increase in intracellular calcium level at 1000 mg/L measured 10 min post dose by calcium-imaging technique; assay type: cell-based; outline: as §2
[19] = biological target: Voltage-dependent L-type calcium channel, putative (Pediculus humanus subsp. corporis) (UniProt E0VY79); experiment: Inhibition of voltage-dependent L-type calcium channel in Spodoptera exigua neurons assessed as peak calcium current at 0.1 mM measured 8 min post dose by electrophysiology method (reference value: 90.85 +/- 0.65%); set-up: scale not given: the % may be the effect or the level left
Culex pipiens pallens = experiment: Insecticidal activity against Culex pipiens pallens (mosquito) fourth-instar larvae assessed as larvicidal activity at 2 mg/L measured 3 days post dose; assay type: functional
Outline: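 Mosquito larvicidal test: compounds were dissolved in acetone and diluted with distilled water to the test concentrations.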

[20] = biological target: Voltage-dependent L-type calcium channel, putative (Pediculus humanus subsp. corporis) (UniProt E0VY79); experiment: Inhibition of voltage-dependent L-type calcium channel in Spodoptera exigua neurons assessed as peak calcium current at 0.1 mM measured 10 min post dose by electrophysiology method (reference value: 85.44 +/- 1.14%); set-up: scale not given: the % may be the effect or the level left
[21] = biological target: Voltage-dependent L-type calcium channel, putative (Pediculus humanus subsp. corporis) (UniProt E0VY79); experiment: Inhibition of voltage-dependent L-type calcium channel in Spodoptera exigua neurons assessed as peak calcium current at 0.001 mM measured 3 min post dose by electrophysiology method (reference value: 101.76 +/- 2.7%); set-up: scale not given: the % may be the effect or the level left
[22] = biological target: Ryanodien receptor (Spodoptera exigua) (UniProt H9CNL0); experiment: Inhibition of Ryanodine receptor in Spodoptera exigua neurons assessed as reduction in intracellular calcium level at 1000 mg/L pre-treated with 10 mg/ml heparin and 1 uM thapsigargin by calcium-imaging technique; assay type: cell-based
Outline: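 Primary cultured S. exigua neurons were rinsed in saline, then loaded in the dark at 28 °C with 5 μM fluo-5N for 5 h in Ca-free saline (150 mM NaCl, 4 mM KCl, 2 mM MgCl₂, 2 mM EGTA, 10 mM HEPES, pH 6.9). They were treated with 10 mg/mL heparin for 20 min, then 1 μM thapsigargin for 10 min. Fluorescence was imaged (40× oil, 488/530 nm) and expressed as F/F₀.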

[23] = biological target: Voltage-dependent L-type calcium channel, putative (Pediculus humanus subsp. corporis) (UniProt E0VY79); experiment: Inhibition of voltage-dependent L-type calcium channel in Spodoptera exigua neurons assessed as peak calcium current at 0.1 mM measured 5 min post dose by electrophysiology method (reference value: 98.06 +/- 1.01%); set-up: scale not given: the % may be the effect or the level left
[24] = biological target: Voltage-dependent L-type calcium channel, putative (Pediculus humanus subsp. corporis) (UniProt E0VY79); experiment: Inhibition of voltage-dependent L-type calcium channel in Spodoptera exigua neurons assessed as peak calcium current at 0.1 mM measured 1 min post dose by electrophysiology method (reference value: 104.47 +/- 2.33%); set-up: scale not given: the % may be the effect or the level left
[25] = biological target: Voltage-dependent L-type calcium channel, putative (Pediculus humanus subsp. corporis) (UniProt E0VY79); experiment: Inhibition of voltage-dependent L-type calcium channel in Spodoptera exigua neurons assessed as peak calcium current at 0.001 mM measured 10 min post dose by electrophysiology method (reference value: 85.44 +/- 1.14%); set-up: scale not given: the % may be the effect or the level left
Mythimna separata [26] = experiment: Insecticidal activity against Mythimna separata (Oriental armyworm) fourth-instar larvae infected Zea mays leaves assessed as larvicidal activity at 50 mg/L measured 2 days post dose; assay type: functional; outline: as §1

**Q.** Which results are given for Cc1cc(Cl)cc(C(=O)NC(C)C)c1NC(=S)NC(=O)c1cc(Cl)nn1-c1ncccc1Cl?
**A.** Activity [1]: 90.1%; Activity [2]: 81.2%; Activity (Mythimna separata [3]): 100%; Activity (Mythimna separata [4]): 40%; inhibition [5]: inactive; Activity [6]: -1.27 nanoampere; Activity [7]: 84.1%; Activity [8]: 80.7%; Activity [9]: 84.4%; Activity (Mythimna separata [10]): 100%; Activity [11]: -1.64 nanoampere; Activity (Mythimna separata [12]): 100%; Activity [13]: 117%; Activity (Mythimna separata [14]): 100%; Activity [15]: 10 mV; inhibition [16]: inactive; Activity [17]: 74.4%; Activity [18]: Active; Activity [19]: 61%; Activity (Culex pipiens pallens): 40%; Activity [20]: 54.7%; Activity [21]: 95.8%; inhibition [22]: Active; Activity [23]: 70.2%; Activity [24]: 91.5%; Activity [25]: 74.6%; Activity (Mythimna separata [26]): 100%
